Data published in ChEMBL document CHEMBL4017544 (J Med Chem, 2017).
Calls of active or inactive are those of the source. No cut-off for these calls is given here.

Tests used:
[1] = system: Mus musculus; assay: Toxicity in db/db mouse assessed as effect on food consumption at 0.65 mg/kg, ip administered trice per week for 12 consecutive weeks measured every other day; assay type: organism-based; settings: in vivo
Procedure, shortened: (§1)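 Male db/db mice (8 weeks old, specific pathogen-free, normal chow and filtered water ad libitum) were randomized and dosed i.p. three times weekly for 12 consecutive weeks; vehicle was 5% Tween-80 in 0.9% saline. Body weight and food and water consumption were recorded every other day.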

[2] = system: Mus musculus; assay: Toxicity in db/db mouse assessed as effect on water consumption at 0.65 mg/kg, ip administered trice per week for 12 consecutive weeks measured every other day; assay type: organism-based; settings: in vivo; procedure, shortened: as §1
[3] = system: Mus musculus; assay: Antidiabetic nephropathic activity in db/db mouse assessed as increase in urinary creatinine at 0.65 mg/kg, ip administered thrice per week for 12 consecutive weeks measured at 24 hrs post 11 week administration; assay type: functional, organism-based
Procedure, shortened: (§2)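 Male db/db mice, 8 weeks old, randomized; ip vehicle (5% Tween-80 in 0.9% saline) or drug three times weekly for 12 weeks, n = 6 per group. After 11 weeks, 24 h urine collected for volume, albumin and creatinine, with UACR calculated; blood then sampled for plasma BUN and uric acid. Mean ± SD, one-way ANOVA with Tukey test.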

[4] = system: Mus musculus; assay: Anti-diabetic nephropathic activity in db/db mouse assessed as reduction in urine albumin to creatinine ratio at 0.65 mg/kg, ip administered trice per week for 12 consecutive weeks measured at 24 hrs post 11 week administration; assay type: functional, organism-based; procedure, shortened: as §2
[5] = system: Mus musculus; assay: Renoprotective activity in db/db mouse assessed as reduction in thickening of capillary walls in glomeruli at 0.65 mg/kg, ip administered trice per week for 12 consecutive weeks measured at 11 weeks post dose by H/E-staining based microscopic analysis; assay type: functional, organism-based
Procedure, shortened: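 Male db/db mice, 8 weeks old, were randomized and dosed i.p. three times weekly for 12 weeks (vehicle: 5% Tween-80 in 0.9% saline; n = 6 per group). Kidneys were fixed in 4% PFA and paraffin-embedded. 5 μm sections were stained with HE, PAS or Masson's trichrome and examined at ×400.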

[6] = Drug level in Sprague-Dawley rat liver at 20 mg/kg, ip measured at 90 mins by LC-MS/MS analysis; assay type: ADME, organism-based; settings: read-out: Drug uptake
Procedure, shortened: (§3)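 Rats given a single ip injection, 20 mg/kg (0.04 mmol) of CDDO-Me or 30 mg/kg (0.04 mmol) of the prodrug; heart, kidney and liver collected over time; parent compound and liberated CDDO-Me measured by LC-MS/MS.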

[7] = Drug level in Sprague-Dawley rat heart at 20 mg/kg, ip measured at 90 mins by LC-MS/MS analysis; assay type: ADME, organism-based; settings: read-out: Drug uptake; procedure, shortened: as §3
[8] = Drug level in Krebs buffer treated with 1-Hydroxyl-2-cyano-3-(4-(methyl-L-glutaminate-N5-yl)-benzyloxy)-12-oxo-oleana-2(3),9(11)-dien-28-oic Acid Methyl Ester assessed as bovine kidney GGT-mediated metabolite formation at 100 uM at pH 7.4 after 8 hrs by HPLC analysis; assay type: ADME, Bos taurus; settings: cattle, pH 7.4, 8 h
Procedure, shortened: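 Substrate at 100 μM in Krebs buffer, pH 7.4, 37 °C, with GGT (1 U/mL) and Gly-Gly acceptor (5 mM) for 8 h, in triplicate; acetonitrile (2 volumes) added, enzyme removed by centrifugation, products by HPLC.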

[9] = Drug level in Wistar rat kidney homogenates treated with 1-Hydroxyl-2-cyano-3-(4-(methyl-L-glutaminate-N5-yl)-benzyloxy)-12-oxo-oleana-2(3),9(11)-dien-28-oic Acid Methyl Ester assessed as GGT-mediated metabolite formation at 100 uM after 8 hrs by HPLC analysis; assay type: ADME, tissue-based; settings: tissue homogenate
Procedure, shortened: (§4)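 Plasma, and kidney and liver homogenates in PBS, from three Wistar rats; substrate added at 100 μM at 37 °C; metabolite measured by HPLC every 60 min for 8 h; mean ± SD of three experiments.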

[10] = Drug level in Wistar rat plasma treated with 1-Hydroxyl-2-cyano-3-(4-(methyl-L-glutaminate-N5-yl)-benzyloxy)-12-oxo-oleana-2(3),9(11)-dien-28-oic Acid Methyl Ester assessed as GGT-mediated metabolite formation at 100 uM after 8 hrs by HPLC analysis; assay type: ADME; procedure, shortened: as §4
[11] = Drug level in Wistar rat liver homogenates treated with 1-Hydroxyl-2-cyano-3-(4-(methyl-L-glutaminate-N5-yl)-benzyloxy)-12-oxo-oleana-2(3),9(11)-dien-28-oic Acid Methyl Ester assessed as GGT-mediated metabolite formation at 100 uM after 8 hrs by HPLC analysis; assay type: ADME, tissue-based; settings: tissue homogenate; procedure, shortened: as §4
[12] = system: Mus musculus; assay: Renoprotective activity in db/db mouse assessed as reduction in mesangial expansion at 1 to 2 mg/kg, ip administered trice per week for 12 consecutive weeks measured at 11 weeks post dose by TEM microscopic analysis; assay type: functional, organism-based
Procedure, shortened: (§5)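 Male db/db mice (8 weeks old) were dosed i.p. three times weekly for 12 weeks in 5% Tween-80/0.9% saline, n = 6. Kidney tissue was fixed in 3% glutaraldehyde, cut into 80 nm ultrathin sections and examined by TEM. GBM thickness was measured at 30 random locations from three sections per kidney and averaged per mouse.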

[13] = system: Mus musculus; assay: Antidiabetic nephropathic activity in db/db mouse assessed as reduction in urine albumin to creatinine ratio at 1 to 2 mg/kg, ip administered thrice per week for 12 consecutive weeks measured at 24 hrs post 11 week administration; assay type: functional, organism-based; procedure, shortened: as §2
[14] = biological target: Kelch-like ECH-associated protein 1 (Homo sapiens) (UniProt Q14145); assay: Inhibition of Keap1/Nrf2 (unknown origin) interaction transfected in HEK293 cells assessed as increase in cytosolic HO-1 levels after 48 hrs by Western blot analysis; assay type: cell-based
Kelch-like ECH-associated protein 1 (Homo sapiens), sequence (Q14145 whole entry): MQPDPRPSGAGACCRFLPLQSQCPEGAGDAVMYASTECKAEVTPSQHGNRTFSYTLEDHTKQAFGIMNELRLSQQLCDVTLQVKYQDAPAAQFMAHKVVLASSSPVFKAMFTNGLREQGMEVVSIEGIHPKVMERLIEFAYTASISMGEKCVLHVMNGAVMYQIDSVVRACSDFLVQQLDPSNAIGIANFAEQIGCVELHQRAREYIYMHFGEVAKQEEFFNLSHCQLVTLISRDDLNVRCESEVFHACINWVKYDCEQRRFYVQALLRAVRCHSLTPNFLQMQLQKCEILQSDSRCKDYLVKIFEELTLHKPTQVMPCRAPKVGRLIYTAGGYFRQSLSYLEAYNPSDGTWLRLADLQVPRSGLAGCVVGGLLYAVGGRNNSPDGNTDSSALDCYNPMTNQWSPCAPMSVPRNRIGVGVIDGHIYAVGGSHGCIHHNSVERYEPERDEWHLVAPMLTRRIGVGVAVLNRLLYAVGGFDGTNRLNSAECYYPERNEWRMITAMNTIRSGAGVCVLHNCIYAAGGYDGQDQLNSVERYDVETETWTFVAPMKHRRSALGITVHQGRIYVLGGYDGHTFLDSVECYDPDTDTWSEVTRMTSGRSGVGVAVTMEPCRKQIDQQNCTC
Procedure, shortened: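 HEK293 cells grown in high-glucose DMEM with 10% FBS were treated in triplicate at 200 or 1000 nM for 48 h. Nuclear and cytosolic Nrf2, HO-1 and cytoplasmic NQO1 were measured by western blot with specific antibodies, with TBP and β-actin among the probed proteins. The nuclear/cytosolic Nrf2 ratio was derived from these blots. Three independent experiments, mean ± SD.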

[15] = system: Mus musculus; assay: Toxicity in db/db mouse assessed as change in body weight at 1 to 2 mg/kg, ip administered thrice per week for 12 consecutive weeks measured every other day; assay type: organism-based; settings: in vivo; procedure, shortened: as §1
[16] = system: Mus musculus; assay: Anti-diabetic nephropathic activity in db/db mouse assessed as reduction in plasma urea nitrogen levels at 1 to 2 mg/kg, ip administered thrice per week for 12 consecutive weeks measured 11 weeks post dose; assay type: functional, organism-based; procedure, shortened: as §2
[17] = system: Mus musculus; assay: Antidiabetic nephropathic activity in db/db mouse assessed as reduction in 24 hrs urine volume at 1 to 2 mg/kg, ip administered thrice per week for 12 consecutive weeks measured at 11 weeks post dose; assay type: functional, organism-based; procedure, shortened: as §2
[18] = system: Mus musculus; assay: Renoprotective activity in db/db mouse assessed as reduction in fused podocytes at 1 to 2 mg/kg, ip administered trice per week for 12 consecutive weeks measured at 11 weeks post dose by TEM microscopic analysis; assay type: functional, organism-based; procedure, shortened: as §5
[19] = Drug level in Sprague-Dawley rat kidney at 30 mg/kg, ip measured at 30 mins by LC-MS/MS analysis; assay type: ADME, organism-based; settings: read-out: Drug uptake; procedure, shortened: as §3
[20] = system: Mus musculus; assay: Cardioprotective activity in C57BL/6 db/db mouse assessed as reduction in apoptotic cardiomyocyte levels at 1 to 2 mg/kg, ip administered for 12 weeks by TUNNEL assay; assay type: functional, organism-based
Procedure, shortened: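 db/db mice, 8 weeks old, with C57BL/6 controls; ip vehicle or drug for 12 weeks, n = 6 per group. Heart sections (5 μm) from paraformaldehyde-fixed, paraffin-embedded tissue analysed by TUNEL; percentage of apoptotic cardiomyocytes from three sections per mouse; mean ± SD from two separate experiments.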

Row | SMILES | Activity [1] | Activity [2] | Activity [3] | Activity [4] | Activity [5] | concentration at 1.5 h [6] [ng/g] | concentration at 1.5 h [7] [ng/g] | Drug metabolism [8] | Drug metabolism [9] | Drug metabolism [10] | Drug metabolism [11] | Activity [12] | Activity [13] | inhibition [14] | Activity [15] | Activity [16] | Activity [17] | Activity [18] | concentration at 0.5 h [19] [ng/g] | Activity [20]
1 | COC(=O)[C@]12CCC(C)(C)C[C@H]1[C@H]1C(=O)C=C3[C@@]4(C)C=C(C#N)C(=O)C(C)(C)[C@@H]4CC[C@@]3(C)[C@]1(C)CC2 [BARDOXOLONE METHYL] | Non-Toxic | Non-Toxic | Active | Active | Active | 1550 | 1580 | Metabolite_Detected | Metabolite_Detected | Metabolite_Detected | Metabolite_Detected |  |  |  |  |  |  |  |  | 
2 | COC(=O)[C@@H](N)CCC(=O)Nc1ccc(COC2=C(C#N)[C@H](O)[C@]3(C)C4=CC(=O)[C@@H]5[C@@H]6CC(C)(C)CC[C@]6(C(=O)OC)CC[C@@]5(C)[C@]4(C)CC[C@H]3C2(C)C)cc1 |  |  |  |  |  |  |  |  |  |  |  | Active | Active | Dose-dependent effect | Non-Toxic | Active | Active | Active | 1000 | Active
